Experimental data of several laboratories.
Lines come from different studies, so protocols differ.
Target: Serine/threonine-protein kinase pim-3 (PIM3, Homo sapiens, UniProt Q86V86)

With `CC(C)S(=O)(=O)c1ccc2nccc(Nc3ccc4sc(C5CCCC5)nc4c3)c2c1` the activity vs control was 104% (enzyme activity; inhibitor; 1 µM).
`C#Cc1cnc(Nc2ccnc(CO)c2)nc1Nc1ccccc1S(C)(=O)=NC#N` (stereo not shown) gave a remaining signal of 80% (cell-free assay; 1 µM).
The remaining signal of `C[C@H]1CC[C@H](n2c3cnccc3c3cnc(Nc4ccc5c(n4)CCN(C(=O)CO)C5)nc32)CC1` is reported as 31% (cell-free assay; 1 µM).
The inhibition of `C=CC(=O)N1CCC[C@@H](n2nc(-c3ccc(Oc4ccccc4)cc3)c3c(N)ncnc32)C1` is reported as 0% (enzyme activity; inhibitor; 1 µM).
For `COc1ccc2oc(-c3ccc4nc(N)oc4c3)c/c(=N\c3ccccc3NC(=O)CCN)c2c1`, the remaining binding was 110% (binding; 1 µM).
`N#Cc1ccc(NC(=O)Nc2ccccc2)cc1` gave a remaining binding of 74% (cell-free assay; competition with immobilised ligand; 25 µM).
For `COc1ccc2[nH]c3c4[nH]c5ccc(OC)cc5c4c4c(c3c2c1)C(=O)NC4=O`, the remaining binding was 2.6% (binding; 1 µM).
For `CCCCC(=O)Nc1ccc(-c2ccc3ncn(CCC)c(=O)c3c2)cn1`, the remaining binding was 93% (binding; competition with immobilised ligand; 0.5 µM).
`C1=C/COCc2cc(ccc2OCCN2CCCC2)Nc2nccc(n2)-c2cccc(c2)COC/1` gave a remaining binding of 97% (binding; 0.1 µM).
`C=CC(=O)N1CCC([C@@H]2CCNc3c(C(N)=O)c(-c4ccc(Oc5ccccc5)cc4)nn32)CC1` gave an inhibition of 2% (enzyme activity; inhibitor; 1 µM).
